Measurements reported in ChEMBL document CHEMBL1933045, “Fused thiophene derivatives as MEK inhibitors” (Bioorg Med Chem Lett, 2012).
Values after ≈ are worked out from the molar mass of the structure shown. Active and inactive are the calls of the source. No cut-off for these calls is given here.

Legend:
[1] = target: Dual specificity mitogen-activated protein kinase kinase; MEK1/2 (Homo sapiens, UniProt P36507+Q02750); experiment: Inhibition of human MEK using fluorescein-labelled Erk-tide as substrate after 20 mins by IMAP assay
Summary of the method: (§1)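 Values are means of two experiments, IC50 in nM.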

[2] = Inhibition of Erk phosphorylation in human HT-29 cells; format: cell-based; summary of the method: as §1
HT-29 = experiment: Antiproliferative activity against human HT-29 cells; format: functional, cell-based; summary of the method: as §1
[3] = Aqueous solubility of the compound at pH 7.4; format: physicochemical
Mus musculus [4] = experiment: Inhibition of Erk phosphorylation in PMA-stimulated whole blood in nude mouse bearing human HT-29 cells at 50 mg/kg, po after 6 hrs; format: functional, organism-based; set-up: dose 50 mg/kg
Summary of the method: (§2)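 Nude mice bearing HT-29 tumours, dosed p.o. with vehicle (0 h) or 50 mg/kg compound; pERK measured in PMA-stimulated whole blood at 1, 6 and 18 h post dose. Plasma drug by LC–MS/MS; significance versus vehicle by one-way ANOVA with Bonferroni post test.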

[5] = Cmax in mouse at 10 mg/kg, po; format: ADME, organism-based; set-up: dose 10 mg/kg, route oral; conditions: in vivo
Summary of the method: (§3)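 Female nude mice, single oral dose 10 mg/kg; plasma drug levels measured over time; Cmax and AUClast derived.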

[6] = AUC (0 to last) in mouse at 10 mg/kg, po; format: ADME, organism-based; set-up: time 0 - last, dose 10 mg/kg, route oral; conditions: plasma; summary of the method: as §3
Mus musculus [7] = experiment: Inhibition of Erk phosphorylation in human HT-29 cells xenografted in nude mouse at 50 mg/kg, po after 18 hrs
Mus musculus [8] = experiment: Inhibition of Erk phosphorylation in PMA-stimulated whole blood in nude mouse bearing human HT-29 cells at 50 mg/kg, po after 1 hr; format: functional, organism-based; set-up: dose 50 mg/kg; summary of the method: as §2
Mus musculus [9] = experiment: Inhibition of Erk phosphorylation in PMA-stimulated whole blood in nude mouse bearing human HT-29 cells at 50 mg/kg, po after 18 hrs relative to control; format: functional; conditions: HT-29, Blood; summary of the method: as §2
[10] = Intrinsic clearance in rat hepatocytes assessed per 10^6 cells; format: ADME, cell-based, Hepatocyte; conditions: read-out: CLH

SMILES	IC50 [1] [nM]	IC50 [2] [nM]	IC50 (HT-29) [nM]	also measured
CC1(C)CNC(=O)c2sc(Nc3ccc(I)cc3Cl)c(C(=O)N3CCNCC3)c2C1	456	45	1040	
CC1(C)CNC(=O)c2sc(Nc3ccc(I)cc3F)c(C(=O)NC[C@H]3CCCN3)c2C1	42	22	120	
CC1(C)CNC(=O)c2sc(Nc3ccc(I)cc3F)c(C(=O)N[C@@H]3CCNC3)c2C1	8	9	54	
CC1(C)CNC(=O)c2sc(Nc3ccc(I)cc3F)c(C(=O)O)c2C1	14	978		
CC1(C)CNC(=O)c2sc(Nc3ccc(I)cc3F)c(C(=O)N[C@@H]3CCCNC3)c2C1	22	5	91	
CC1(C)CNC(=O)c2sc(Nc3ccc(I)cc3F)c(C(=O)NCCCO)c2C1	309	140	6210	
CC1(C)CNC(=O)c2sc(Nc3ccc(I)cc3F)c(C(=O)NOC[C@H](O)CO)c2C1	6	51	1580	
CCOC(=O)c1c(Nc2ccc(I)cc2Cl)sc2c1CC(C)(C)CNC2=O	2617			
CCOC(=O)c1c(Nc2ccc(I)cc2F)sc2c1CC(C)(C)CNC2=O	305			
CC1(C)CNC(=O)c2sc(Nc3ccc(I)cc3F)nc2C1	946	1540	8870	
CC(C)(N)CNC(=O)c1c(Nc2ccc(I)cc2F)sc2c1CC(C)(C)CNC2=O	14	6	79	inhibition (Mus musculus [4]): Active; solubility ([3]; aqueous, read-out: solubility): 210 µM (≈ 114 µg/mL); Cmax [5]: 323 ng/mL; AUC(0-t) [6]: 1240 ng·h/mL; inhibition (Mus musculus [7]): inactive; inhibition (Mus musculus [8]): Active; inhibition in vivo at 50 mg/kg (Mus musculus [9]): 35%; hepatocyte CLint [10]: 2.6 µL/min/1e6 cells
CC1(C)CNC(=O)c2sc(Nc3ccc(I)cc3F)c(C(N)=O)c2C1	9		158	
CC1(C)CNC(=O)c2sc(Nc3ccc(I)cc3F)c(C(=O)NOCCO)c2C1	7	18	340	

More lines, main results first:

IC50 [1] [nM]	IC50 [2] [nM]	IC50 (HT-29) [nM]	SMILES	also measured
28	43	710	CC1(C)CNC(=O)c2sc(Nc3ccc(I)cc3Cl)c(C(=O)NC[C@@H](O)CO)c2C1	
13	92	596	CC1(C)CNC(=O)c2sc(Nc3ccc(I)cc3Cl)c(C(N)=O)c2C1	solubility ([3]; buffer): Insoluble
18	13	113	CC(C)(N)CNC(=O)c1c(Nc2ccc(I)cc2Cl)sc2c1CC(C)(C)CNC2=O	
200	717	12100	CC1(C)CNC(=O)c2sc(Nc3ccc(I)cc3Cl)c(C(=O)NCC[C@@H](O)CO)c2C1	
9	76	896	CC1(C)CNC(=O)c2sc(Nc3ccc(I)cc3Cl)c(C(=O)NOC[C@H](O)CO)c2C1	
226	224	1630	CNC(=O)c1c(Nc2ccc(I)cc2Cl)sc2c1CC(C)(C)CNC2=O	
